According to ChEMBL document CHEMBL5724801, “EUbOPEN Chemogenomics Library - Multiplex” (2024):
Several values for one entry are separate records, joined by “and”; a condition that tells them apart may be missing. Identical values can stand only once.

System: U2OS
Test: Multiplex assay against U2OS
Format: toxicity, cell-based
Settings: human
In short: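 With compound added, live cells were imaged on a CQ1 microscope at 37°C and 5% CO2; staining with Hoechst33342, BioTracker Green Microtubule Cytoskeleton Dye, MitoTracker Red and Annexin V Alexa Fluor 680 had been done at seeding. The CellPathfinder machine-learning gating scheme split cells into Hoechst high-intensity objects or normal cells, normal cells into healthy, pyknosed or fragmented nuclei, and pyknosed cells into mitotic or apoptotic. The tubulin, mitochondrial-mass and membrane-permeability phenotypes are per cents of healthy-nucleus cells.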

[1] = 12 h, 1 µM, compound concentration 1 uM
[2] = 12 h, 10 µM, compound concentration 10 uM
[3] = 24 h, 1 µM, compound concentration 1 uM
[4] = 24 h, 10 µM, compound concentration 10 uM
[5] = 48 h, 1 µM, compound concentration 1 uM
[6] = 48 h, 10 µM, compound concentration 10 uM

Compound: O=c1ccc2ccc(OCCCCN3CCN(c4cccc5sccc45)CC3)cc2[nH]1 [BREXPIPRAZOLE]
- Population Apoptotic (%) [1]: 73% and 55%
- Population Fragmented Nuclei (%) [1]: 23% and 16%
- Population Healthy Nuclei (%) [1]: 62% and 69%
- Population Hoechst High Intensity Objects (%) [1]: 6% and 2%
- Population Membrane Permeable-Phenotype (%) [1]: 40% and 32%
- Population Mitochondria Different-Phenotype (%) [1]: 19% and 24%
- Population Mitotic Cells (%) [1]: 26% and 44%
- Population Normal (%) [1]: 93% and 97%
- Population Pyknosed Nuclei (%) [1]: 13% and 14%
- Population Tubulin-Different-Phenotype (%) [1]: 36% and 30%
- Total Cell Count [1]: 178 and 126
- Population Apoptotic (%) [2]: 86% and 82%
- Population Fragmented Nuclei (%) [2]: 31% and 21%
- Population Healthy Nuclei (%) [2]: 27% and 43%
- Population Hoechst High Intensity Objects (%) [2]: 6% and 9%
- Population Membrane Permeable-Phenotype (%) [2]: 57% and 53%
- Population Mitochondria Different-Phenotype (%) [2]: 82% and 90%
- Population Mitotic Cells (%) [2]: 13% and 17%
- Population Normal (%) [2]: 93% and 90%
- Population Pyknosed Nuclei (%) [2]: 41% and 35%
- Population Tubulin-Different-Phenotype (%) [2]: 83% and 95%
- Total Cell Count [2]: 220 and 109
- Population Apoptotic (%) [3]: 68% and 66%
- Population Fragmented Nuclei (%) [3]: 26% and 12%
- Population Healthy Nuclei (%) [3]: 55% and 67%
- Population Hoechst High Intensity Objects (%) [3]: 3%
- Population Membrane Permeable-Phenotype (%) [3]: 19% and 22%
- Population Mitochondria Different-Phenotype (%) [3]: 22% and 28%
- Population Mitotic Cells (%) [3]: 31% and 33%
- Population Normal (%) [3]: 96%
- Population Pyknosed Nuclei (%) [3]: 18% and 19%
- Population Tubulin-Different-Phenotype (%) [3]: 18% and 16%
- Total Cell Count [3]: 181 and 128
- Population Apoptotic (%) [4]: 93% and 91%
- Population Fragmented Nuclei (%) [4]: 30% and 19%
- Population Healthy Nuclei (%) [4]: 25% and 26%
- Population Hoechst High Intensity Objects (%) [4]: 13% and 22%
- Population Membrane Permeable-Phenotype (%) [4]: 47% and 56%
- Population Mitochondria Different-Phenotype (%) [4]: 67% and 86%
- Population Mitotic Cells (%) [4]: 6% and 8%
- Population Normal (%) [4]: 86% and 77%
- Population Pyknosed Nuclei (%) [4]: 44% and 54%
- Population Tubulin-Different-Phenotype (%) [4]: 76% and 91%
- Total Cell Count [4]: 213 and 112
- Population Apoptotic (%) [5]: 64% and 73%
- Population Fragmented Nuclei (%) [5]: 21% and 22%
- Population Healthy Nuclei (%) [5]: 61% and 56%
- Population Hoechst High Intensity Objects (%) [5]: 4% and 2%
- Population Mitochondria Different-Phenotype (%) [5]: 12% and 31%
- Population Mitotic Cells (%) [5]: 35% and 26%
- Population Normal (%) [5]: 95% and 97%
- Population Pyknosed Nuclei (%) [5]: 16% and 21%
- Population Tubulin-Different-Phenotype (%) [5]: 8% and 18%
- Total Cell Count [5]: 240 and 161
- Population Apoptotic (%) [6]: 96% and 100%
- Population Fragmented Nuclei (%) [6]: 45% and 29%
- Population Healthy Nuclei (%) [6]: 12% and 14%
- Population Hoechst High Intensity Objects (%) [6]: 26% and 32%
- Population Membrane Permeable-Phenotype (%) [6]: 45% and 70%
- Population Mitochondria Different-Phenotype (%) [6]: 30% and 90%
- Population Mitotic Cells (%) [6]: 3% and 0%
- Population Normal (%) [6]: 73% and 67%
- Population Pyknosed Nuclei (%) [6]: 41% and 56%
- Population Tubulin-Different-Phenotype (%) [6]: 40% and 90%
- Total Cell Count [6]: 215 and 105

Compound: CN(C)c1ccnc2sc3c(=O)n(N4CCCCCC4)cnc3c12
- Population Apoptotic (%) [1]: 81% and 87%
- Population Fragmented Nuclei (%) [1]: 19% and 16%
- Population Healthy Nuclei (%) [1]: 72% and 77%
- Population Hoechst High Intensity Objects (%) [1]: 1%
- Population Membrane Permeable-Phenotype (%) [1]: 4% and 6%
- Population Mitochondria Different-Phenotype (%) [1]: 2%
- Population Mitotic Cells (%) [1]: 18% and 12%
- Population Normal (%) [1]: 98%
- Population Pyknosed Nuclei (%) [1]: 7% and 6%
- Population Tubulin-Different-Phenotype (%) [1]: 2%
- Total Cell Count [1]: 284 and 132
- Population Apoptotic (%) [2]: 41% and 88%
- Population Fragmented Nuclei (%) [2]: 30% and 18%
- Population Healthy Nuclei (%) [2]: 56% and 71%
- Population Hoechst High Intensity Objects (%) [2]: 4% and 5%
- Population Membrane Permeable-Phenotype (%) [2]: 30% and 23%
- Population Mitochondria Different-Phenotype (%) [2]: 14% and 27%
- Population Normal (%) [2]: 95% and 94%
- Population Pyknosed Nuclei (%) [2]: 12% and 9%
- Population Tubulin-Different-Phenotype (%) [2]: 20% and 22%
- Total Cell Count [2]: 249 and 101
- Population Apoptotic (%) [3]: 87% and 72%
- Population Fragmented Nuclei (%) [3]: 16% and 15%
- Population Healthy Nuclei (%) [3]: 72% and 76%
- Population Hoechst High Intensity Objects (%) [3]: 2%
- Population Membrane Permeable-Phenotype (%) [3]: 3% and 6%
- Population Mitochondria Different-Phenotype (%) [3]: 3%
- Population Mitotic Cells (%) [3]: 12% and 27%
- Population Normal (%) [3]: 97%
- Population Pyknosed Nuclei (%) [3]: 10% and 7%
- Population Tubulin-Different-Phenotype (%) [3]: 1% and 4%
- Total Cell Count [3]: 326 and 150
- Population Apoptotic (%) [4]: 68% and 100%
- Population Fragmented Nuclei (%) [4]: 28% and 11%
- Population Healthy Nuclei (%) [4]: 56% and 75%
- Population Hoechst High Intensity Objects (%) [4]: 4% and 3%
- Population Membrane Permeable-Phenotype (%) [4]: 22% and 23%
- Population Mitochondria Different-Phenotype (%) [4]: 15% and 25%
- Population Normal (%) [4]: 95% and 96%
- Population Pyknosed Nuclei (%) [4]: 15% and 13%
- Population Tubulin-Different-Phenotype (%) [4]: 14% and 24%
- Total Cell Count [4]: 260 and 108
- Population Apoptotic (%) [5]: 90% and 92%
- Population Fragmented Nuclei (%) [5]: 17% and 15%
- Population Healthy Nuclei (%) [5]: 74% and 72%
- Population Hoechst High Intensity Objects (%) [5]: 2%
- Population Membrane Permeable-Phenotype (%) [5]: 4% and 5%
- Population Mitochondria Different-Phenotype (%) [5]: 1% and 5%
- Population Mitotic Cells (%) [5]: 9% and 7%
- Population Normal (%) [5]: 97%
- Population Pyknosed Nuclei (%) [5]: 8% and 11%
- Population Tubulin-Different-Phenotype (%) [5]: 2%
- Total Cell Count [5]: 486 and 239
- Population Apoptotic (%) [6]: 68% and 72%
- Population Fragmented Nuclei (%) [6]: 28% and 15%
- Population Healthy Nuclei (%) [6]: 57% and 61%
- Population Hoechst High Intensity Objects (%) [6]: 4% and 9%
- Population Membrane Permeable-Phenotype (%) [6]: 15% and 21%
- Population Mitochondria Different-Phenotype (%) [6]: 11% and 19%
- Population Mitotic Cells (%) [6]: 31% and 27%
- Population Normal (%) [6]: 95% and 90%
- Population Pyknosed Nuclei (%) [6]: 14% and 22%
- Total Cell Count [6]: 325 and 140
